This note sets out measurements from ChEMBL document CHEMBL1157529, “Lantadenes and their esters as potential antitumor agents” (J Nat Prod, 2008).

Molecules are shown by their SMILES. Values after ≈ are worked out from the molar mass of the structure shown.

The subject of one assay is HL-60. Nature of the assay: Cytotoxicity against human HL60 cells after 48 hrs by MTT assay. It is filed as functional, cell-based. The conditions noted are these: HL-60, 48 h. The method in brief: (§1)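 HL-60, HeLa, colon 502713 and A-549 cells grown in RPMI with 10% FBS, streptomycin and penicillin at 37 °C, 5% CO2. Cells (2 × […]/0.1 mL well) exposed 48 h to serial compound dilutions. MTT added for the final 4 h at 37 °C. Formazan extracted in DMSO and read at 540 nm. Mean and standard deviation of triplicate assays.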
(Formazan colour is commonly taken as a measure of viable cells.)

The next assay concerns HeLa. Kind of assay: Cytotoxicity against human HeLa cells after 48 hrs by MTT assay. It is filed as functional, cell-based. The method in brief:
as §1

Assay [1] in a line: Cytotoxicity against human colon 502713 cells after 48 hrs by MTT assay. The format is functional, cell-based. As to conditions: Homo sapiens, 502713, 48 h. The method, boiled down:
as §1

Another assay has as its system A549. Kind of assay: Cytotoxicity against human A549 cells after 48 hrs by MTT assay. As to conditions: A549, 48 h. It is filed as functional, cell-based. The method in brief: as §1
Assay [2] in a line: Inhibition of DMBA-induced/TPA-promoted carcinogenesis in Swiss albino mouse squamous cells assessed as incidence of skin papillomas administered orally 1 week before DMBA administration and continued for 20 weeks relative to DMPA/TPA treated control. It is filed as functional. The method in brief:
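Female Swiss albino mice (LACCA, 6 weeks, 18-22 g), backs depilated. DMBA 100 nmol in 100 µL acetone applied topically for 2 weeks, then TPA 1.7 nmol in 100 µL acetone twice weekly for 18 weeks. Compounds given orally in water/carboxymethyl cellulose, starting 1 week before DMBA, for 20 weeks. n = 10 per group. Papilloma incidence, body weight and survival recorded.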

Assay [3] is described as follows: Inhibition of DMBA-induced/TPA-promoted carcinogenesis in Swiss albino mouse squamous cells assessed as survival rate administered orally 1 week before DMBA administration and continued for 20 weeks relative to DMPA/TPA treated control. The format is functional. The method in brief:
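Female Swiss albino mice (LACCA, 6 weeks, 18-22 g), depilated back; DMBA 100 nmol/100 µL acetone topically for 2 weeks, then TPA 1.7 nmol/100 µL acetone twice weekly for 18 weeks. Compounds given orally as suspension in water/carboxymethyl cellulose from 1 week before DMBA for 20 weeks, n = 10/group. Number of surviving animals recorded at 20 weeks.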

A word on the IC50: it is the concentration needed to halve the response being measured. Take `COC(=O)[C@@]12CC[C@]3(C)C(=CC[C@@H]4[C@@]5(C)CCC(=O)C(C)(C)[C@@H]5CC[C@]43C)[C@@H]1CC(C)(C)C[C@H]2OC(C)=O`: the half-maximal inhibitory concentration (IC50) in the assay with HL-60 turned out to be 37.3 mg/L (≈ 70.8 µM); in the assay with HeLa, 36.2 mg/L (≈ 68.7 µM); in assay [1] it was 34.6 mg/L (≈ 65.7 µM); in the assay with A549, 36.8 mg/L (≈ 69.9 µM).
In the case of `COC(=O)[C@@]12CC[C@]3(C)C(=CC[C@@H]4[C@@]5(C)CCC(=O)C(C)(C)[C@@H]5CC[C@]43C)[C@@H]1CC(C)(C)C[C@H]2O`, the IC50 in the assay with HL-60 was 70.6 mg/L (≈ 146 µM); with HeLa, over 100 mg/L; in assay [1], 72.4 mg/L (≈ 149 µM); in the assay with A549, 84.2 mg/L (≈ 174 µM).
`CC(=O)O[C@@H]1CC(C)(C)C[C@H]2C3=CC[C@@H]4[C@@]5(C)CCC(=O)C(C)(C)[C@@H]5CC[C@@]4(C)[C@]3(C)CC[C@@]12C(=O)O`: the IC50 in the assay with HL-60 is 38.5 mg/L (≈ 75.1 µM); in the assay on HeLa it was 37.3 mg/L (≈ 72.7 µM); in assay [1] it was 34.4 mg/L (≈ 67.1 µM); with A549, 36.8 mg/L (≈ 71.8 µM).
On to `CC1(C)C[C@@H](O)[C@]2(C(=O)O)CC[C@]3(C)C(=CC[C@@H]4[C@@]5(C)CCC(=O)C(C)(C)[C@@H]5CC[C@]43C)[C@@H]2C1`, for which the IC50 in the assay on HL-60 was under 100 mg/L; in the assay with HeLa, over 100 mg/L; in assay [1] it was over 100 mg/L; in the assay on A549, over 100 mg/L.
On to `CCC(=O)O[C@@H]1CC(C)(C)C[C@H]2C3=CC[C@@H]4[C@@]5(C)CCC(=O)C(C)(C)[C@@H]5CC[C@@]4(C)[C@]3(C)CC[C@@]12C(=O)O`, for which the IC50 was 26.4 mg/L (≈ 50.1 µM) with HL-60, 28.6 mg/L (≈ 54.3 µM) in the assay with HeLa, 25.4 mg/L (≈ 48.2 µM) in assay [1] and 29.6 mg/L (≈ 56.2 µM) in the assay on A549. Besides, the “inhibition (INH)” value in assay [2] is recorded as 19.6%. The survival rate in assay [3] is recorded as 80%.
Take `C/C=C(/C)C(=O)O[C@@H]1CC(C)(C)C[C@H]2C3=CC[C@@H]4[C@@]5(C)CCC(=O)C(C)(C)[C@@H]5CC[C@@]4(C)[C@]3(C)CC[C@@]12C(=O)O` [LANTADENE A]: the half-inhibitory concentration (IC50) with HL-60 is 19.8 mg/L (≈ 35.8 µM); with HeLa, 23.3 mg/L (≈ 42.1 µM); in assay [1], 21.3 mg/L (≈ 38.5 µM); in the assay with A549, 21.8 mg/L (≈ 39.4 µM). The “inhibition (INH)” value in assay [2] is 18.1%.
As for `CCCC(=O)O[C@@H]1CC(C)(C)C[C@H]2C3=CC[C@@H]4[C@@]5(C)CCC(=O)C(C)(C)[C@@H]5CC[C@@]4(C)[C@]3(C)CC[C@@]12C(=O)O`, the half-maximal inhibitory concentration (IC50) came out at 21.6 mg/L (≈ 39.9 µM) in the assay with HL-60, 22.8 mg/L (≈ 42.2 µM) with HeLa, 25.2 mg/L (≈ 46.6 µM) in assay [1] and 27.1 mg/L (≈ 50.1 µM) in the assay with A549. Besides, in assay [2], the “inhibition (INH)” value was 17.2%.
As for `CC(C)C(=O)O[C@@H]1CC(C)(C)C[C@H]2C3=CC[C@@H]4[C@@]5(C)CCC(=O)C(C)(C)[C@@H]5CC[C@@]4(C)[C@]3(C)CC[C@@]12C(=O)O`, the IC50 worked out at 41.2 mg/L (≈ 76.2 µM) in the assay with HL-60, 43.6 mg/L (≈ 80.6 µM) with HeLa, 37.6 mg/L (≈ 69.5 µM) in assay [1] and 44.2 mg/L (≈ 81.7 µM) in the assay with A549. Moreover, the survival rate in assay [3] is given as 80%.
Turning to `COC(=O)[C@@]12CC[C@]3(C)C(=CC[C@@H]4[C@@]5(C)CCC(=O)C(C)(C)[C@@H]5CC[C@]43C)[C@@H]1CC(C)(C)C[C@H]2OC(=O)c1ccccc1`, the half-inhibitory concentration (IC50) was 48 mg/L (≈ 81.5 µM) in the assay with HL-60, 50.7 mg/L (≈ 86.1 µM) with HeLa, over 100 mg/L in assay [1] and over 100 mg/L in the assay with A549.
Regarding `COC(=O)[C@@]12CC[C@]3(C)C(=CC[C@@H]4[C@@]5(C)CCC(=O)C(C)(C)[C@@H]5CC[C@]43C)[C@@H]1CC(C)(C)C[C@H]2OC(=O)C(C)C`, the IC50 in the assay with HL-60 was 39.5 mg/L (≈ 71.2 µM); in the assay with HeLa it was 41.1 mg/L (≈ 74.1 µM); in assay [1], 38.1 mg/L (≈ 68.7 µM); with A549, 42.2 mg/L (≈ 76.1 µM).
On to `CC(=O)O[C@H]1C(=O)[C@@]2(C)[C@H]([C@H](OC(=O)c3ccccc3)[C@]3(O)C[C@H](OC(=O)[C@H](O)[C@@H](NC(=O)c4ccccc4)c4ccccc4)C(C)=C1C3(C)C)[C@]1(OC(C)=O)CO[C@@H]1C[C@@H]2O` [PACLITAXEL], for which the 50% inhibitory concentration (IC50) with HL-60 is under 2 mg/L; in the assay on HeLa it was over 3 mg/L; in assay [1] it was under 2 mg/L; in the assay with A549 it was under 2 mg/L.
On to `CC1(C)C[C@@H](OC(=O)c2ccccc2)[C@]2(C(=O)O)CC[C@]3(C)C(=CC[C@@H]4[C@@]5(C)CCC(=O)C(C)(C)[C@@H]5CC[C@]43C)[C@@H]2C1`, for which the IC50 in the assay with HL-60 was 50.8 mg/L (≈ 88.4 µM); in the assay with HeLa, 46.3 mg/L (≈ 80.5 µM); in assay [1] it was 51.2 mg/L (≈ 89.1 µM); with A549, over 100 mg/L.
Consider `CCCC(=O)O[C@@H]1CC(C)(C)C[C@H]2C3=CC[C@@H]4[C@@]5(C)CCC(=O)C(C)(C)[C@@H]5CC[C@@]4(C)[C@]3(C)CC[C@@]12C(=O)OC`, for which the IC50 is 19.3 mg/L (≈ 34.8 µM) in the assay on HL-60, 20.1 mg/L (≈ 36.2 µM) with HeLa, 21.1 mg/L (≈ 38 µM) in assay [1] and 22.4 mg/L (≈ 40.4 µM) in the assay with A549. Further, the “inhibition (INH)” value in assay [2] is 12.4%. In assay [3], the survival rate was determined as 80%.
Take `CCC(=O)O[C@@H]1CC(C)(C)C[C@H]2C3=CC[C@@H]4[C@@]5(C)CCC(=O)C(C)(C)[C@@H]5CC[C@@]4(C)[C@]3(C)CC[C@@]12C(=O)OC`: the concentration for half-maximal inhibition (IC50) came out at 24.2 mg/L (≈ 44.7 µM) with HL-60, 26.4 mg/L (≈ 48.8 µM) with HeLa, 22.4 mg/L (≈ 41.4 µM) in assay [1] and 28.4 mg/L (≈ 52.5 µM) in the assay on A549. Moreover, the “inhibition (INH)” value in assay [2] is 17.9%. For the same compound, the survival rate in assay [3] is 80%.
